Measured values from ChEMBL document CHEMBL4325893, “Synthesis and antibacterial profiles of targeted triclosan derivatives” (2019).
In brackets after ≈: the same amount, converted by molar mass.

How the values were obtained:
[1] = system: Staphylococcus aureus; experiment: Antibacterial activity against Staphylococcus aureus ATCC 6538 after 18 hrs; type: functional; details: ATCC 6538, 18 h
Method in brief: (§1)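 Broth microdilution in Nutrient Broth No. 2; stocks in ethanol diluted to 0.01–128 µg/ml (triclosan) or 0.25–256 µg/ml (glycosides). Overnight 37 °C NB2 cultures diluted 1 in 10^4 in saline and added to the dilutions. Incubation at 37 °C with agitation, OD read every 15 min; MIC is the lowest concentration preventing any OD rise after 18 h.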

[2] = system: Staphylococcus aureus; experiment: Antibacterial activity against Staphylococcus aureus ATCC 6538P after 18 hrs; type: functional; method in brief: as §1
[3] = system: Staphylococcus aureus; experiment: Antibacterial activity against Staphylococcus aureus ATCC 9144 after 18 hrs; type: functional; details: ATCC 9144, 18 h; method in brief: as §1
[4] = system: Staphylococcus aureus; experiment: Antibacterial activity against Staphylococcus aureus ATCC 25923 after 18 hrs; type: functional; details: ATCC 25923, 18 h; method in brief: as §1
[5] = system: Staphylococcus aureus; experiment: Antibacterial activity against Staphylococcus aureus ATCC 29213 after 18 hrs; type: functional; details: ATCC 29213, 18 h; method in brief: as §1
[6] = system: Staphylococcus aureus; experiment: Antibacterial activity against Staphylococcus aureus NCTC 13758 after 18 hrs; type: functional; details: NCTC 13758, 18 h; method in brief: as §1
[7] = system: Staphylococcus aureus; experiment: Antibacterial activity against Staphylococcus aureus OCC 104 after 18 hrs; type: functional; details: OCC 104, 18 h; method in brief: as §1
[8] = system: Staphylococcus aureus; experiment: Antibacterial activity against Staphylococcus aureus OCC 106 after 18 hrs; type: functional; details: OCC 106, 18 h; method in brief: as §1
[9] = system: Staphylococcus epidermidis; experiment: Antibacterial activity against Staphylococcus epidermidis 155 after 18 hrs; type: functional; details: Staphylococcus epidermidis, 155, 18 h; method in brief: as §1
[10] = system: Staphylococcus epidermidis; experiment: Antibacterial activity against Staphylococcus epidermidis ATCC 12228 after 18 hrs; type: functional; details: ATCC 12228, 18 h; method in brief: as §1
[11] = system: Staphylococcus epidermidis; experiment: Antibacterial activity against Staphylococcus epidermidis ATCC 14990 after 18 hrs; type: functional; details: ATCC 14990, 18 h; method in brief: as §1
[12] = system: Staphylococcus haemolyticus; experiment: Antibacterial activity against Staphylococcus haemolyticus OCC 2223 after 18 hrs; type: functional; details: OCC 2223, 18 h
Method in brief: (§2)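 Broth microdilution in Nutrient Broth No. 2. Ethanol stocks were diluted in broth to 0.01–128 µg/ml for triclosan and 0.25–256 µg/ml for glycosides. Overnight 37°C NB2 cultures were diluted 1 in 10^4 in saline and added to the wells. Plates were incubated at 37°C with OD read every 15 min after agitation. MIC was the lowest concentration giving no OD increase at 18 h.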

[13] = system: Staphylococcus saprophyticus; experiment: Antibacterial activity against Staphylococcus saprophyticus ATCC 15305 after 18 hrs; type: functional; details: ATCC 15305, 18 h; method in brief: as §2
[14] = system: Streptococcus agalactiae; experiment: Antibacterial activity against Streptococcus agalactiae OCC 182 after 18 hrs; type: functional; details: OCC 182, 18 h; method in brief: as §2
[15] = system: Streptococcus pneumoniae; experiment: Antibacterial activity against Streptococcus pneumoniae 6305 after 18 hrs; type: functional; details: Streptococcus pneumoniae, 6305, 18 h; method in brief: as §2
[16] = system: Streptococcus pneumoniae; experiment: Antibacterial activity against Streptococcus pneumoniae ATCC 49619 after 18 hrs; type: functional; details: ATCC 49619, 18 h; method in brief: as §2
[17] = system: Streptococcus pyogenes; experiment: Antibacterial activity against Streptococcus pyogenes ATCC 19615 after 18 hrs; type: functional; details: ATCC 19615, 18 h; method in brief: as §2
[18] = system: Streptococcus viridans; experiment: Antibacterial activity against Streptococcus viridans OCC 234 after 18 hrs; type: functional; details: OCC 234, 18 h; method in brief: as §2
[19] = system: Salmonella enterica subsp. enterica serovar Abony; experiment: Antibacterial activity against Salmonella enterica subspecies enterica serotype Abony NCTC 6017 after 18 hrs; type: functional; details: NCTC 6017, 18 h; method in brief: as §1
[20] = Antibacterial activity against Salmonella enterica subspecies enterica serotype Arizonae OCC 706 after 18 hrs; type: functional, Salmonella enterica subsp. enterica serovar Arizonae; details: OCC 706, 18 h; method in brief: as §1
[21] = Antibacterial activity against Salmonella enterica subspecies enterica serotype Dublin OCC 627 after 18 hrs; type: functional, Salmonella enterica subsp. enterica serovar Dublin; details: OCC 627, 18 h; method in brief: as §1
[22] = system: Salmonella enteritidis; experiment: Antibacterial activity against Salmonella enterica subspecies enterica serotype Enteritidis 13076 after 18 hrs; type: functional, Salmonella enterica subsp. enterica serovar Enteritidis; details: Salmonella enterica, 13076, 18 h; method in brief: as §1
[23] = Antibacterial activity against Salmonella enterica subspecies enterica serotype Indiana OCC 597 after 18 hrs; type: functional, Salmonella enterica subsp. enterica serovar Indiana; details: OCC 597, 18 h; method in brief: as §1
[24] = Antibacterial activity against Salmonella enterica subspecies enterica serotype Infantis OCC 2133 after 18 hrs; type: functional, Salmonella enterica subsp. enterica serovar Infantis; details: OCC 2133, 18 h; method in brief: as §1
[25] = Antibacterial activity against Salmonella enterica subspecies enterica serotype Nottingham NCTC 7832 after 18 hrs; type: functional, Salmonella enterica subsp. enterica serovar Nottingham; details: NCTC 7832, 18 h; method in brief: as §1
[26] = Antibacterial activity against Salmonella enterica subspecies enterica serotype Poona NCTC 4840 after 18 hrs; type: functional, Salmonella enterica subsp. enterica serovar Poona; details: NCTC 4840, 18 h; method in brief: as §1
[27] = Antibacterial activity against Salmonella enterica subspecies enterica serotype Pullorum OCC 273 after 18 hrs; type: functional, Salmonella enterica subsp. enterica serovar Pullorum; details: OCC 273, 18 h; method in brief: as §1
[28] = system: Salmonella typhimurium; experiment: Antibacterial activity against Salmonella enterica subspecies enterica serotype typhimurium ATCC 14028 after 18 hrs; type: functional, Salmonella enterica subsp. enterica serovar Typhimurium; details: ATCC 14028, 18 h; method in brief: as §1
[29] = Antibacterial activity against Salmonella enterica subspecies enterica serotype Virchow NCTC 5742 after 18 hrs; type: functional, Salmonella enterica subsp. enterica serovar Virchow; details: NCTC 5742, 18 h; method in brief: as §1

Question: For `O[C@@H]1[C@@H](Oc2cc(Cl)ccc2Oc2ccc(Cl)cc2Cl)OC[C@@H](O)[C@H]1O`, which MIC [1] is on record?
Answer: 0.5 µg/mL (≈ 1.19 µM)

Question: And the MIC [2]?
Answer: 0.5 µg/mL (≈ 1.19 µM)

Question: What about the MIC [3] of the same molecule?
Answer: 0.5 µg/mL (≈ 1.19 µM)

Question: What about the MIC [4] of the same molecule?
Answer: 0.5 µg/mL (≈ 1.19 µM)

Question: And the MIC [5]?
Answer: 0.5 µg/mL (≈ 1.19 µM)

Question: What about the MIC [6] of the same molecule?
Answer: 0.5 µg/mL (≈ 1.19 µM)

Question: And the MIC [7]?
Answer: 0.5 µg/mL (≈ 1.19 µM)

Question: And the MIC [8]?
Answer: 0.5 µg/mL (≈ 1.19 µM)

Question: What about the MIC [9] of the same molecule?
Answer: 0.5 µg/mL (≈ 1.19 µM)

Question: What about the MIC [10] of the same molecule?
Answer: 0.5 µg/mL (≈ 1.19 µM)

Question: And the MIC [11]?
Answer: 0.5 µg/mL (≈ 1.19 µM)

Question: What about the MIC [12] of the same molecule?
Answer: 0.5 µg/mL (≈ 1.19 µM)

Question: What about the MIC [13] of the same molecule?
Answer: 8 µg/mL (≈ 19 µM)

Question: And the MIC [14]?
Answer: 128 µg/mL (≈ 304 µM)

Question: And the MIC [15]?
Answer: 64 µg/mL (≈ 152 µM)

Question: And the MIC [16]?
Answer: 64 µg/mL (≈ 152 µM)

Question: And the MIC [17]?
Answer: 16 µg/mL (≈ 37.9 µM)

Question: What about the MIC [18] of the same molecule?
Answer: 128 µg/mL (≈ 304 µM)

Question: What about the MIC [19] of the same molecule?
Answer: 2 to 8 µg/mL (≈ 4.74 to 19 µM)

Question: What about the MIC [20] of the same molecule?
Answer: 2 to 8 µg/mL (≈ 4.74 to 19 µM)

Question: What about the MIC [21] of the same molecule?
Answer: 2 to 8 µg/mL (≈ 4.74 to 19 µM)

Question: And the MIC [22]?
Answer: 2 to 8 µg/mL (≈ 4.74 to 19 µM)

Question: What about the MIC [23] of the same molecule?
Answer: 2 to 8 µg/mL (≈ 4.74 to 19 µM)

Question: What about the MIC [24] of the same molecule?
Answer: 2 to 8 µg/mL (≈ 4.74 to 19 µM)

Question: And the MIC [25]?
Answer: 2 to 8 µg/mL (≈ 4.74 to 19 µM)

Question: And the MIC [26]?
Answer: 2 to 8 µg/mL (≈ 4.74 to 19 µM)

Question: What about the MIC [27] of the same molecule?
Answer: 2 to 8 µg/mL (≈ 4.74 to 19 µM)

Question: And the MIC [28]?
Answer: 2 to 8 µg/mL (≈ 4.74 to 19 µM)

Question: And the MIC [29]?
Answer: 2 to 8 µg/mL (≈ 4.74 to 19 µM)
